Reference: ChEMBL document CHEMBL3596120, “Discovery of natural alkaloid bouchardatine as a novel inhibitor of adipogenesis/lipogenesis in 3T3-L1 adipocytes” (Bioorg Med Chem, 2015)
Calls of active or inactive are those of the source.

Assays:
[1] = Cytotoxicity against mouse 3T3L1 cells at 1 to 50 uM incubated for 1 to 9 days by LDH assay; assay type: cell-based; settings: 3t3-l1, 50 µM
Outline: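 3T3-L1 adipocytes seeded at 7 × 10^3 cells/well, then treated 24 h later with DMSO vehicle as control. LDH in media and in cell lysates measured with a commercial kit. Cytotoxicity = LDH released into medium / maximal LDH release × 100. Maximum: […]. Blank: medium without cells.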

[2] = Cytotoxicity against mouse 3T3L1 cells assessed effect on cell morphology at 1 to 50 uM incubated for 1 to 9 days by microscopy; assay type: cell-based; settings: 3t3-l1, 50 µM
[3] = system: 3T3-L1; assay: Inhibition of adipogenesis in mouse 3T3L1 cells assessed as reduction in triglyceride content at 1 to 50 uM by colorimetric assay; assay type: functional, cell-based
[4] = system: 3T3-L1; assay: Inhibition of adipogenesis in mouse 3T3L1 cells assessed as reduction in cell size at 1 to 50 uM by oil Red-O staining based microscopy; assay type: functional
Outline: (§1)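 After 3T3-L1 differentiation (IBMX/dexamethasone/insulin induction, insulin, then basal medium), cells were PBS-washed and fixed in 4% formalin for 60 min. Stained with filtered Oil Red O for 30 min at room temperature and imaged at 40× objective. Dye eluted with isopropanol and read at 510 nm. Three independent experiments.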

[5] = system: 3T3-L1; assay: Inhibition of adipogenesis in mouse 3T3L1 cells assessed as reduction in lipid droplets at 1 to 50 uM by oil Red-O staining based microscopy; assay type: functional, cell-based; outline: as §1
[6] = system: 3T3-L1; assay: Inhibition of adipogenesis in mouse 3T3L1 cells assessed as reduction in cell finger ring diameter size at 1 to 50 uM by oil Red-O staining based microscopy; assay type: functional; outline: as §1
[7] = system: 3T3-L1; assay: Inhibition of adipogenesis in mouse 3T3L1 cells assessed as reduction in lipid content at 25 uM by colorimetric assay; assay type: functional
[8] = system: HepG2; assay: Cytotoxicity against human HepG2 cells at 1 to 100 uM by MTT assay; assay type: cell-based; settings: hepg2, 100 µM
Outline: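 HepG2 cells seeded at 7 × 10^3 cells/well. After 24 h, treated with 1, 10, 25, 50 or 100 µM; DMSO vehicle control. After the set time, MTT at 0.5 mg/mL was added for 4 h at 37 °C. Formazan dissolved in DMSO and read at 490 nm. Run in triplicate.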

[9] = system: HepG2; assay: Inhibition of oleic acid-induced adipogenesis in human HepG2 cells assessed as reduction in triglyceride content by colorimetric assay; assay type: functional, cell-based
Outline: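 HepG2 cells loaded with 0.5 mM oleic acid sodium, with or without compound. Lysed in 0.2% Triton X-100 in water and sonicated. TG measured colorimetrically and normalised to cellular protein. Blank: no oleate. Three independent experiments.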

[10] = system: 3T3-L1; assay: Inhibition of adipogenesis in mouse 3T3L1 cells assessed as reduction in triglyceride content at 25 uM treated on day 0 to 3 by colorimetric assay; assay type: functional; settings: 3T3-L1, 0 h
[11] = system: 3T3-L1; assay: Inhibition of adipogenesis in mouse 3T3L1 cells assessed as reduction in triglyceride content at 25 uM treated on day 3 to 6 by colorimetric assay; assay type: functional; settings: 3T3-L1, 72 h
[12] = system: 3T3-L1; assay: Inhibition of adipogenesis in mouse 3T3L1 cells assessed as reduction in triglyceride content at 25 uM treated on day 6 to 9 by colorimetric assay; assay type: functional; settings: 3T3-L1, 144 h
[13] = system: 3T3-L1; assay: Inhibition of adipogenesis in mouse 3T3L1 cells assessed as reduction in triglyceride content at 25 uM treated on day 0 to 3 by oil Red-O staining based microscopy; assay type: functional, cell-based; outline: as §1
[14] = system: 3T3-L1; assay: Inhibition of adipogenesis in mouse 3T3L1 cells assessed as reduction in triglyceride content at 25 uM treated on day 0 to 6 by oil Red-O staining based microscopy; assay type: functional, cell-based; outline: as §1
[15] = system: 3T3-L1; assay: Inhibition of adipogenesis in mouse 3T3L1 cells assessed as reduction in triglyceride content at 25 uM treated on day 0 to 9 by oil Red-O staining based microscopy; assay type: functional, cell-based; outline: as §1
[16] = system: 3T3-L1; assay: Inhibition of adipogenesis in mouse 3T3L1 cells assessed as reduction in triglyceride content at 25 uM treated on day 3 to 6 by oil Red-O staining based microscopy; assay type: functional, cell-based; outline: as §1
[17] = system: 3T3-L1; assay: Inhibition of adipogenesis in mouse 3T3L1 cells assessed as reduction in triglyceride content at 25 uM treated on day 3 to 9 by oil Red-O staining based microscopy; assay type: functional, cell-based; outline: as §1
[18] = system: 3T3-L1; assay: Inhibition of adipogenesis in mouse 3T3L1 cells assessed as reduction in triglyceride content at 25 uM treated on day 6 to 9 by oil Red-O staining based microscopy; assay type: functional, cell-based; outline: as §1
[19] = system: 3T3-L1; assay: Induction of cell cycle arrest in mouse 3T3L1 cells assessed as accumulation at G2/M phase at 1 to 50 uM by flow cytometry; assay type: functional, cell-based
[20] = system: 3T3-L1; assay: Induction of cell cycle arrest in mouse 3T3L1 cells assessed as accumulation at G0/G1 phase at 1 to 50 uM after 24 hrs by flow cytometry; assay type: functional, cell-based
[21] = system: 3T3-L1; assay: Induction of cell cycle arrest in mouse 3T3L1 cells assessed as accumulation at S phase at 25 uM after 24 hrs by flow cytometry (reference value: 18%); assay type: functional
[22] = system: 3T3-L1; assay: Induction of cell cycle arrest in mouse 3T3L1 cells assessed as accumulation at G0/G1 phase at 25 uM after 24 hrs by flow cytometry (reference value: 42%); assay type: functional
[23] = system: 3T3-L1; assay: Induction of cell cycle arrest in mouse 3T3L1 cells assessed as accumulation at G2/M phase at 25 uM after 24 hrs by flow cytometry (reference value: 29%); assay type: functional
[24] = Reduction in C/EBPbeta mRNA expression in mouse 3T3L1 cells after 72 hrs by RT-PCR method; assay type: functional, cell-based; settings: 3T3-L1
Outline: (§2)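 3T3-L1 preadipocytes grown in DMEM with 10% FBS at 37 °C under 5% CO2. Differentiation starts 2 days post-confluence (day 0) with IBMX, 100 ng/mL dexamethasone and insulin for 3 d, then insulin in 10% FBS/DMEM for 3 d, then basic medium for 3 d. Compound is added on day 0 and renewed at day 3. Vehicle control receives the same volume of DMSO.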

[25] = Reduction in C/EBPalpha mRNA expression in mouse 3T3L1 cells at 1 to 50 uM after 72 hrs by RT-PCR method; assay type: functional, cell-based; settings: 3T3-L1
[26] = Reduction in PPARgamma mRNA expression in mouse 3T3L1 cells at 1 to 50 uM after 72 hrs by RT-PCR method; assay type: functional, cell-based; settings: 3T3-L1; outline: as §2
[27] = Reduction in SREBP-1c mRNA expression in mouse 3T3L1 cells at 1 to 50 uM after 72 hrs by RT-PCR method; assay type: functional, cell-based; settings: 3T3-L1; outline: as §2
[28] = Reduction in C/EBPbeta mRNA expression in mouse 3T3L1 cells at 25 uM by RT-PCR method; assay type: functional, cell-based; settings: 3T3-L1, TDE = time-dependent effect; outline: as §2
[29] = Reduction in C/EBPdelta mRNA expression in mouse 3T3L1 cells at 25 uM by RT-PCR method; assay type: functional, cell-based; settings: 3T3-L1, TDE = time-dependent effect; outline: as §2
[30] = Reduction in C/EBPalpha mRNA expression in mouse 3T3L1 cells at 25 uM by RT-PCR method; assay type: functional, cell-based; settings: 3T3-L1, TDE = time-dependent effect
[31] = Reduction in C/PPARgamma mRNA expression in mouse 3T3L1 cells at 25 uM by RT-PCR method; assay type: functional, cell-based; settings: 3T3-L1, TDE = time-dependent effect; outline: as §2
[32] = Reduction in C/EBPalpha protein expression in mouse 3T3L1 cells at 1 to 50 uM by Western blot method; assay type: functional, cell-based; settings: 3T3-L1
Outline: (§3)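 Mouse 3T3-L1 cells taken through the differentiation protocol, with compound or DMSO vehicle given from day 0 and renewed at day 3. Cells lysed on ice for 0.5 h in RIPA with PMSF, Na3VO4, NaF and protease inhibitors, then centrifuged at 12,000g. Lysates run on 12% SDS-PAGE and transferred to PVDF. Blots probed overnight at 4 °C and detected with HRP secondary. Bands quantified by optical density against GAPDH. Three independent experiments.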

[33] = Reduction in PPARgamma protein expression in mouse 3T3L1 cells at 1 to 50 uM by Western blot method; assay type: functional, cell-based; settings: 3T3-L1; outline: as §2
[34] = Reduction in SREBP-1c protein expression in mouse 3T3L1 cells at 1 to 50 uM by Western blot method; assay type: functional, cell-based; settings: 3T3-L1; outline: as §2
[35] = Reduction in SCD1 protein expression in mouse 3T3L1 cells at 1 to 50 uM after 9 days by Western blot method; assay type: functional, cell-based; settings: 3T3-L1; outline: as §2
[36] = Reduction in FAS protein expression in mouse 3T3L1 cells at 1 to 50 uM after 9 days by Western blot method; assay type: functional, cell-based; settings: 3T3-L1; outline: as §2
[37] = Reduction in ACC protein expression in mouse 3T3L1 cells at 1 to 50 uM after 9 days by Western blot method; assay type: functional, cell-based; settings: 3T3-L1; outline: as §3
[38] = system: 3T3-L1; assay: Increase in AMPKalpha Thr172 phosphorylation in mouse 3T3L1 cells at 1 to 50 uM after 9 days by Western blot method; assay type: cell-based; outline: as §3
[39] = system: 3T3-L1; assay: Increase in AMPKbeta Ser108 phosphorylation in mouse 3T3L1 cells at 1 to 50 uM after 9 days by Western blot method; assay type: cell-based; outline: as §3
[40] = system: 3T3-L1; assay: Activation of AMPK in mouse 3T3L1 cells assessed as increase in ACC Ser79 phosphorylation at 1 to 50 uM after 9 days by Western blot method; assay type: cell-based; outline: as §3
[41] = Reduction in AMPKalpha protein expression in mouse 3T3L1 cells at 1 to 50 uM after 9 days by Western blot method; assay type: functional, cell-based; settings: 3T3-L1; outline: as §3
[42] = Reduction in AMPKbeta protein expression in mouse 3T3L1 cells at 1 to 50 uM after 9 days by Western blot method; assay type: functional, cell-based; settings: 3T3-L1; outline: as §3
[43] = system: 3T3-L1; assay: Increase in AMPKalpha Thr172 phosphorylation in mouse 3T3L1 cells at 25 uM by Western blot method; assay type: cell-based; settings: TDE = time-dependent effect
[44] = system: 3T3-L1; assay: Reduction in AMPKalpha1 mRNA expression in mouse 3T3L1 cells at 25 uM after 24 hrs by RT-PCR method; assay type: functional, cell-based
[45] = system: 3T3-L1; assay: Reduction in AMPKalpha2 mRNA expression in mouse 3T3L1 cells at 25 uM after 24 hrs by RT-PCR method; assay type: functional, cell-based
[46] = system: 3T3-L1; assay: Inhibition of adipogenesis in mouse 3T3L1 cells assessed as reduction in triglyceride content at 25 uM by colorimetric assay; assay type: functional, cell-based
[47] = system: 3T3-L1; assay: Increase in AMPKalpha Thr172 phosphorylation in mouse 3T3L1 cells at 25 uM after 9 days by Western blot method; assay type: cell-based; outline: as §3
[48] = system: 3T3-L1; assay: Activation of AMPK in mouse 3T3L1 cells assessed as increase in ACC Ser79 phosphorylation at 25 uM after 9 days by Western blot method; assay type: cell-based; outline: as §3
[49] = Reduction in SREBP-1c protein expression in mouse 3T3L1 cells at 25 uM after 3 days by Western blot method; assay type: functional, cell-based; settings: 3T3-L1; outline: as §2
[50] = Reduction in PPARgamma protein expression in mouse 3T3L1 cells at 25 uM after 3 days by Western blot method; assay type: functional, cell-based; settings: 3T3-L1; outline: as §2
[51] = Reduction in C/EBPalpha protein expression in mouse 3T3L1 cells at 25 uM after 3 days by Western blot method; assay type: functional, cell-based; settings: 3T3-L1; outline: as §2
[52] = Reduction in FAS protein expression in mouse 3T3L1 cells at 25 uM after 9 days by Western blot method; settings: 3T3-L1
[53] = Reduction in SCD1 protein expression in mouse 3T3L1 cells at 25 uM after 9 days by Western blot method; settings: 3T3-L1

O=Cc1c(-c2nc3ccccc3c(=O)[nH]2)[nH]c2ccccc12
Non-toxic: Activity [1] | Activity [2] | Activity [8]
57%: Activity [23]
50%: inhibition at 25 µM [7] | inhibition at 25 µM [10]
5%: Activity [21]
active: inhibition [3] Dose-dependent effect | inhibition [4] | inhibition [5] | inhibition [6] | inhibition [9] Dose-dependent effect | inhibition [13] | inhibition [14] | inhibition [15] | inhibition [16] | inhibition [17] | inhibition [18] | Activity [19] | Activity [20] Dose-dependent effect | Activity [24] Dose-dependent effect | Activity [25] | Activity [26] | Activity [27] | Activity [28] tde | Activity [29] tde | Activity [30] tde | Activity [31] tde | Activity [32] | Activity [33] | Activity [34] | Activity [35] | Activity [36] | Activity [37] | Activity [38] Dose-dependent effect | Activity [39] Dose-dependent effect | Activity [40] | Activity [41] | Activity [42] | Activity [43] tde | Activity [44] | Activity [45] | Activity [46] | Activity [47] | Activity [48] | Activity [49] | Activity [50] | Activity [51] | Activity [52] | Activity [53]
< 10%: inhibition at 25 µM [12]
40%: Activity [22]
30%: inhibition at 25 µM [11]
